Data reported in paper PMC3355519 (Journal of Medicinal Chemistry, 2012).

Key:
[1] = tested on: HIV-1 protease D30N/N88D double mutant; settings: cited from earlier work
[2] = molecular target: HIV-1 PRI47V (Human immunodeficiency virus type 1 group M subtype B, UniProt P04585, C555A/C583A/I535V/L521I/L551I/Q495K); test: HIV-1 protease inhibition, fluorogenic p2/NC substrate, I47V mutant; assay type: biochemical
How it was run: (§1)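 Recombinant HIV-1 protease (HXB2) carried stabilising substitutions Q7K, L33I, L63I, C67A and C95A, plus the point mutation introduced by site-directed mutagenesis. It was expressed in E. coli BL21(DE3) and purified from inclusion bodies. Enzyme (12-45 nM final) was preincubated 5 min at 37 °C with test compound or DMSO in 0.1 M MES pH 5.6, 0.4 M NaCl, 1 mM EDTA, 5% glycerol. Abz-Thr-Ile-Nle-p-nitro-Phe-Gln-Arg-NH2 started the reaction, read 5 min at ex 340/em 420 nm. Ki = (IC50 − [E]/2)/(1 + [S]/Km).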

[3] = molecular target: HIV-1 PRV82A (Human immunodeficiency virus type 1 group M subtype B, UniProt P04585, C555A/C583A/L521I/L551I/Q495K/V570A); test: HIV-1 protease inhibition, fluorogenic p2/NC substrate, V82A mutant; assay type: biochemical; settings: PRV82A vs PRWT
How it was run: as §1

[4] = tested on: HIV-1LAI; settings: against HIV-1LAI; cited from earlier work

Row | SMILES | increase of Ki value compared to wild-type [1] | Ki ([2]; Ki, PRI47V, pH 5.6, 37 °C) | change in the inhibition constant vs wild-type ([2]; PRI47V vs PRWT) | change in the inhibition constant vs wild-type [3] | selectivity index (CC50/EC50) [4]
1 | Cc1c(O)cccc1C(=O)N[C@@H](CSc1ccccc1)[C@H](O)CN1C[C@H]2CCCC[C@H]2C[C@H]1C(=O)NC(C)(C)C [NFV, nelfinavir] | 260 fold |  |  |  | 
2 | COc1ccc(S(=O)(=O)N(C[C@H]2CCC(=O)N2)C[C@@H](O)[C@H](Cc2ccccc2)NC(=O)O[C@@H]2C[C@@H]3CCO[C@@H]3C2)cc1 [Compound 1] |  | 0.4 nM | less than 2 fold | less than 2 fold | > 3,600
